In ChEMBL document CHEMBL2417356, “Identification of 2,3-disubstituted pyridines as potent, orally active PDE4 inhibitors” (Bioorg Med Chem, 2013):
Calls of active or inactive are those of the source. The rule behind the calls is not given here.

Key:
[1] = (§1) Inhibition of Hartley guinea pig eosinophil PDE4 assessed as cAMP hydrolysis by two-step radioisotope method; design: species or system Cavia porcellus
Outline: (§2)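 PDE4 purified from eosinophils of male Hartley guinea pigs (~500 g) given 5 mg polymyxin B. Activity measured by a modified two-step radioisotope method with [3H]cAMP substrate, quantifying hydrolyzed cAMP. IC50 taken as the concentration giving 50% inhibition of hydrolysis, from concentration–response curves. Three experiments per agent.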

Cavia porcellus [2] = species on record: Cavia porcellus; assay: Inhibition of Hartley guinea pig eosinophil PDE4 assessed as cAMP hydrolysis at 100 nM by two-step radioisotope method relative to control
Cavia porcellus [3] = species on record: Cavia porcellus; assay: as §1; outline: as §2
Mus musculus = assay: Antiinflammatory activity in mouse assessed as inhibition ovalbumin-induced eosinophil infiltration into lung at 10 mg/kg, po administered 30 mins prior to ovalbumin challenge followed by once per day compound administration measured after 2 days relative to vehicle-treated control; type: functional
Outline: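 Male mice, 5 weeks old, OVA-sensitized. Dosed orally 30 min before intranasal OVA challenge and once daily for the next 2 days. Challenge given 7 days after the last sensitizing OVA injection, under anaesthesia. Bronchoalveolar lavage under pentobarbital 3 days post-challenge. BALF diluted 10-fold in Turk's solution and living infiltrated cells counted. % inhibition calculated against vehicle group.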

Cavia porcellus [4] = assay: Bronchodilatory activity in ovalbumin-treated guinea pig at 10 mg/kg, po administered 1 hr prior to ovalbumin challenge relative to vehicle-treated control; type: functional
Outline: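 Male guinea pigs OVA-sensitized at 3 weeks old, studied 6 weeks later. Anesthetized, tracheally cannulated and ventilated with room air at 60 strokes/min. Air-overflow measured by the Konzett-Rössler method. Bronchospasm induced by i.v. OVA via hind-paw vein. Peak response taken within 10 min of challenge as % of theoretical maximum. Oral dosing 1 h before challenge; % inhibition against vehicle.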

Row | Compound | IC50 [1] [nM] | inhibition (Cavia porcellus [2]) [%] | also measured
1 | N#CCCCOc1cccnc1Sc1cccc(Br)c1 | 104 |  | 
2 | Brc1cccc(Sc2ncccc2OCCCCc2cccnc2)c1 |  | 5 | 
3 | O=C(c1cccc(Br)c1)c1ccccn1 |  |  | inhibition (Cavia porcellus [3]): inactive
4 | Brc1cccc(Sc2ncccc2OCCCc2cccnc2)c1 |  | 69 | 
5 | Brc1cccc(Sc2ncccc2OCCCc2ccccn2)c1 |  | 10 | 
6 | Brc1cccc(Sc2ncccc2OCCc2ccncc2)c1 |  | 56 | 
7 | Brc1cccc(Sc2ncccc2OCCCCc2ccncc2)c1 |  | 3 | 
8 | COc1ccc(C2CNC(=O)C2)cc1OC1CCCC1 (centres undefined) [ROLIPRAM] | 54 |  | inhibition in vivo at 10 mg/kg (Mus musculus): 39%
9 | Brc1cccc(Sc2ncccc2OCCc2cccnc2)c1 |  | 60 | 
10 | Brc1cccc(Sc2ncccc2OCCCc2ccncc2)c1 | 34 | 80 | inhibition in vivo at 10 mg/kg (Mus musculus): 50%; Activity (Cavia porcellus [4]): 77%
